Data: ChEMBL document CHEMBL1629526, “4-[1-(Substituted aryl/alkyl carbonyl)-benzoimidazol-2-yl]-benzenesulfonic acids: synthesis, antimicrobial activity, QSAR studies, and antiviral evaluation” (Eur J Med Chem, 2010)
≈ marks a conversion by molar mass, not a printed value.

How the values were obtained:
Influenza A virus [1] = experiment: Antiviral activity against Influenza A H1N1 virus subtype infected in MDCK cells assessed as inhibition of virus induced cytopathicity after 2 to 4 days by MTS assay; format: functional, organism-based
Human respirovirus 3 = experiment: Antiviral activity against parainfluenza-3 virus infected in african green monkey Vero cells assessed as inhibition of virus induced cytopathicity after 2 to 4 days by MTS assay; format: functional, organism-based; details: Human respirovirus 3, Vero
MDCK = experiment: Cytotoxicity against MDCK cells assessed as cell viability by MTS assay; format: cell-based, Canis lupus familiaris; details: dog, mdck
Method in brief: (§1)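 Uninfected cultures were run in parallel with the antiviral assays. Viability was read by colorimetric formazan MTS assay.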

[2] = Cytotoxicity against cat CRFK cells assessed as cell viability by MTS assay; format: cell-based, Felis catus; details: crfk; method in brief: as §1
HeLa = experiment: Cytotoxicity against human HeLa cells assessed as cell viability by MTS assay; format: cell-based; details: hela; method in brief: as §1
[3] = Cytotoxicity against african green monkey Vero cells assessed as altered cell morphology; format: cell-based; details: chlorocebus sabaeus
Method in brief: (§2)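 Uninfected cell cultures run alongside the antiviral assays, exposed to serial compound dilutions and incubated at 37 °C for 2–4 days. Toxicity was scored microscopically and reported as the minimum cytotoxic concentration (MCC), the lowest concentration causing a detectable change in normal cell morphology.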

Candida albicans = experiment: Antimicrobial activity against Candida albicans after 48 hrs by tube dilution method; format: functional
Aspergillus niger = experiment: Antimicrobial activity against Aspergillus niger after 7 days by tube dilution method; format: functional; details: 168 h
Bacillus subtilis = experiment: Antimicrobial activity against Bacillus subtilis after 24 hrs by tube dilution method; format: functional
Method in brief: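 Serial dilutions in double-strength nutrient broth (I.P.) with ciprofloxacin as reference, tube dilution, incubated 37 °C for 24 h. MIC is the lowest concentration that inhibited growth.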

[4] = test system: Vesicular stomatitis virus; experiment: Antiviral activity against Vesicular stomatitis virus infected in human HeLa cells assessed as inhibition of virus induced cytopathicity after 2 to 4 days by MTS assay; format: functional, organism-based
Feline coronavirus = experiment: Antiviral activity against Feline coronavirus infected in cat CRFK cells assessed as inhibition of virus induced cytopathicity after 2 to 4 days by MTS assay; format: functional, organism-based; details: Alphacoronavirus 1, CRFK
[5] = Cytotoxicity against MDCK cells assessed as altered cell morphology; format: cell-based, Canis lupus familiaris; details: dog; method in brief: as §2
Felid alphaherpesvirus 1 = experiment: Antiviral activity against Feline herpesvirus 1 infected in cat CRFK cells assessed as inhibition of virus induced cytopathicity after 2 to 4 days by MTS assay; format: functional, organism-based; details: Felid alphaherpesvirus 1, CRFK
[6] = test system: Respiratory syncytial virus; experiment: Antiviral activity against Respiratory syncytial virus infected in human HeLa cells assessed as inhibition of virus induced cytopathicity by visual scoring of CPE; format: functional, organism-based
Influenza B virus [7] = experiment: Antiviral activity against Influenza B virus infected in MDCK cells assessed as inhibition of virus induced cytopathicity by visual scoring of CPE; format: functional, organism-based
Influenza A virus [8] = experiment: Antiviral activity against Influenza A H3N2 virus subtype infected in MDCK cells assessed as inhibition of virus induced cytopathicity by visual scoring of CPE; format: functional, organism-based
[9] = Cytotoxicity against human HeLa cells assessed as altered cell morphology; format: cell-based; method in brief: as §2
Escherichia coli = experiment: Antimicrobial activity against Escherichia coli after 24 hrs by tube dilution method; format: functional
Punta Toro virus = experiment: Antiviral activity against Punta Toro virus infected in african green monkey Vero cells assessed as inhibition of virus induced cytopathicity after 2 to 4 days by MTS assay; format: functional, organism-based
Coxsackievirus B4 [10] = experiment: Antiviral activity against coxsackievirus B4 infected in human HeLa cells assessed as inhibition of virus induced cytopathicity by visual scoring of CPE; format: functional, organism-based; details: Enterovirus B
Sindbis virus = experiment: Antiviral activity against Sindbis virus infected in african green monkey Vero cells assessed as inhibition of virus induced cytopathicity after 2 to 4 days by MTS assay; format: functional, organism-based
Coxsackievirus B4 [11] = experiment: Antiviral activity against Coxsackie virus B4 infected in african green monkey Vero cells assessed as inhibition of virus induced cytopathicity after 2 to 4 days by MTS assay; format: functional, organism-based; details: Enterovirus B
Coxsackievirus B4 [12] = experiment: Antiviral activity against coxsackievirus B4 infected in human HeLa cells assessed as inhibition of virus induced cytopathicity after 2 to 4 days by MTS assay; format: functional, organism-based; details: Enterovirus B
Staphylococcus aureus = experiment: Antimicrobial activity against Staphylococcus aureus after 24 hrs by tube dilution method; format: functional
[13] = Cytotoxicity against human HEL cells assessed as altered cell morphology; format: cell-based; method in brief: as §2
Influenza A virus [14] = experiment: Antiviral activity against Influenza A H1N1 virus subtype infected in MDCK cells assessed as inhibition of virus induced cytopathicity by visual scoring of CPE; format: functional, organism-based
Vaccinia virus = experiment: Antiviral activity against Vaccinia virus infected in HEL cells assessed as inhibition of virus induced cytopathicity after 2 to 4 days by MTS assay; format: functional, organism-based; details: Orthopoxvirus vaccinia
Influenza B virus [15] = experiment: Antiviral activity against Influenza B virus infected in MDCK cells assessed as inhibition of virus induced cytopathicity after 2 to 4 days by MTS assay; format: functional, organism-based
Human alphaherpesvirus 1 [16] = experiment: Antiviral activity against thymidine kinase deficient acyclovir-resistant Herpes simplex virus 1 KOS infected in HEL cells assessed as inhibition of virus induced cytopathicity after 2 to 4 days by MTS assay; format: functional, organism-based; details: Human alphaherpesvirus 1, KOS
[17] = test system: Vesicular stomatitis virus; experiment: Antiviral activity against Vesicular stomatitis virus infected in human HeLa cells assessed as inhibition of virus induced cytopathicity by visual scoring of CPE; format: functional, organism-based
[18] = test system: Mammalian orthoreovirus 1; experiment: Antiviral activity against Reovirus 1 virus infected in african green monkey Vero cells assessed as inhibition of virus induced cytopathicity after 2 to 4 days by MTS assay; format: functional, organism-based; details: Mammalian orthoreovirus 1, Vero
[19] = test system: Respiratory syncytial virus; experiment: Antiviral activity against Respiratory syncytial virus infected in human HeLa cells assessed as inhibition of virus induced cytopathicity after 2 to 4 days by MTS assay; format: functional, organism-based
Human alphaherpesvirus 1 [20] = experiment: Antiviral activity against Herpes simplex virus 1 KOS infected in HEL cells assessed as inhibition of virus induced cytopathicity after 2 to 4 days by MTS assay; format: functional, organism-based; details: Human alphaherpesvirus 1, KOS
[21] = test system: Vesicular stomatitis virus; experiment: Antiviral activity against Vesicular stomatitis virus infected in HEL cells assessed as inhibition of virus induced cytopathicity after 2 to 4 days by MTS assay; format: functional, organism-based
Influenza A virus [22] = experiment: Antiviral activity against Influenza A H3N2 virus subtype infected in MDCK cells assessed as inhibition of virus induced cytopathicity after 2 to 4 days by MTS assay; format: functional, organism-based
Human alphaherpesvirus 2 = experiment: Antiviral activity against Herpes simplex virus 2 G infected in HEL cells assessed as inhibition of virus induced cytopathicity after 2 to 4 days by MTS assay; format: functional, organism-based; details: Human alphaherpesvirus 2, strain G

Compound | EC50 (Influenza A virus [1]) | EC50 (Human respirovirus 3) | CC50 (MDCK) | CC50 [2] | CC50 (HeLa) | MCC [3] | MFC (Candida albicans) | MFC (Aspergillus niger) | MBC (Bacillus subtilis) | EC50 [4] | EC50 (Feline coronavirus) | MCC [5] | EC50 (Felid alphaherpesvirus 1) | EC50 [6] | EC50 (Influenza B virus [7]) | EC50 (Influenza A virus [8]) | MCC [9] | MBC (Escherichia coli) | EC50 (Punta Toro virus) | EC50 (Coxsackievirus B4 [10]) | also measured
Nc1ccc(C(=O)n2c(-c3ccc(S(=O)(=O)O)cc3)nc3ccccc32)cc1 | > 4 µg/mL | > 100 µg/mL | 46.8 µg/mL (≈ 119 µM) | > 100 µg/mL | > 100 µg/mL | > 100 µg/mL | > 50 µg/mL | > 50 µg/mL | > 50 µg/mL | > 100 µg/mL | > 100 µg/mL | 20 µg/mL | > 100 µg/mL | > 100 µg/mL | > 4 µg/mL | > 4 µg/mL | > 100 µg/mL | 25 µg/mL (≈ 63.5 µM) | > 100 µg/mL | > 100 µg/mL | EC50 (Sindbis virus): > 100 µg/mL; EC50 (Coxsackievirus B4 [11]): > 100 µg/mL; EC50 (Coxsackievirus B4 [12]): > 100 µg/mL; MBC (Staphylococcus aureus): 12.5 µg/mL (≈ 31.8 µM); MCC [13]: > 100 µg/mL; EC50 (Influenza A virus [14]): > 4 µg/mL; EC50 (Vaccinia virus): > 100 µg/mL; EC50 (Influenza B virus [15]): > 4 µg/mL; EC50 (Human alphaherpesvirus 1 [16]): > 100 µg/mL; EC50 [17]: > 100 µg/mL; EC50 [18]: > 100 µg/mL; EC50 [19]: > 100 µg/mL; EC50 (Human alphaherpesvirus 1 [20]): > 100 µg/mL; EC50 [21]: > 100 µg/mL; EC50 (Influenza A virus [22]): > 4 µg/mL; EC50 (Human alphaherpesvirus 2): > 100 µg/mL
O=C(c1cccc(O)c1)n1c(-c2ccc(S(=O)(=O)O)cc2)nc2ccccc21 | > 20 µg/mL | > 100 µg/mL | > 100 µg/mL | > 100 µg/mL | > 100 µg/mL | > 100 µg/mL | 50 µg/mL (≈ 127 µM) | > 50 µg/mL | > 50 µg/mL | > 100 µg/mL | > 100 µg/mL | 100 µg/mL | > 100 µg/mL | > 100 µg/mL | > 20 µg/mL | > 20 µg/mL | > 100 µg/mL | 3.12 µg/mL (≈ 7.91 µM) | > 100 µg/mL | > 100 µg/mL | EC50 (Sindbis virus): > 100 µg/mL; EC50 (Coxsackievirus B4 [11]): > 100 µg/mL; EC50 (Coxsackievirus B4 [12]): > 100 µg/mL; MBC (Staphylococcus aureus): 12.5 µg/mL (≈ 31.7 µM); MCC [13]: > 100 µg/mL; EC50 (Influenza A virus [14]): > 20 µg/mL; EC50 (Vaccinia virus): > 100 µg/mL; EC50 (Influenza B virus [15]): > 20 µg/mL; EC50 (Human alphaherpesvirus 1 [16]): > 100 µg/mL; EC50 [17]: > 100 µg/mL; EC50 [18]: > 100 µg/mL; EC50 [19]: > 100 µg/mL; EC50 (Human alphaherpesvirus 1 [20]): > 100 µg/mL; EC50 [21]: > 100 µg/mL; EC50 (Influenza A virus [22]): > 20 µg/mL; EC50 (Human alphaherpesvirus 2): > 100 µg/mL
